From ChEMBL document CHEMBL4673255, “Acylated 1H-1,2,4-Triazol-5-amines Targeting Human Coagulation Factor XIIa and Thrombin: Conventional and Microscale Synthesis, Anticoagulant Properties, and Mechanism of Action” (J Med Chem, 2020)

Columns and labels:
[1] = molecular target: T1, Monoglyceride lipase (Homo sapiens, UniProt Q99685); test: Inhibition of human recombinant MAGL using 1,3-dihydroxypropan-2-yl 4-pyren-1-ylbutanoate as substrate measured after 45 mins by reverse-phase HPLC-based fluorescence assay
T1 sequence (Q99685 whole entry): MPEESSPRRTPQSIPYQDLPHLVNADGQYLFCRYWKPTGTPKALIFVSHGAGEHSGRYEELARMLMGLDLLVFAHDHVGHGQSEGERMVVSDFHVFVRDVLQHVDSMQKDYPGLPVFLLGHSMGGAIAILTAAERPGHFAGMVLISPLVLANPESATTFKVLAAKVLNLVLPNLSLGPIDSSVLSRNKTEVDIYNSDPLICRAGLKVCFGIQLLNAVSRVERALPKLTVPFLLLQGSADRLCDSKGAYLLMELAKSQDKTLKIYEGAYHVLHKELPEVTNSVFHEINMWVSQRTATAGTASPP

[2] = molecular target: Urokinase-type plasminogen activator (Homo sapiens, UniProt P00749); test: Inhibition of human uPA using Tos-Gly-Pro-Arg-AMC as fluorogenic substrate measured at 1 min interval for 1 hr by fluorometric assay
[3] = tested on: Plasma; test: (§1) Anticoagulant activity in human platelet-rich plasma assessed as reduction in TF-induced thrombin generation by measuring half life of clotting time at 100 uM preincubated for 15 mins followed by TF addition by Z-Gly-Gly-Arg-AMC substrate based calibrated automated thrombography (Rvb= 3 +/- 0.5 min); type: functional, cell-free
In short: (§2)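 Tissue-factor-triggered homogeneous thrombin generation followed by fluorogenic substrate cleavage. Read-outs: clotting time (T1/2), peak amplitude (Amax, AU/L), time to peak (Tmax) and ETP (AU·min/L). DMSO and buffer served as controls. n = 3, mean ± SD.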

[4] = molecular target: Coagulation factor XI (Homo sapiens, UniProt P03951); test: Inhibition of human coagulation factor XIA using Mes-dArg-Pro-Arg-AMC as fluorogenic substrate measured at 1 min interval for 1 hr by fluorometric assay
[5] = molecular target: Prothrombin (Homo sapiens, UniProt P00734); test: Inhibition of human coagulation factor alpha-thrombin using Boc-Val-Pro-Arg-AMC as fluorogenic substrate measured at 1 min interval for 1 hr by fluorometric assay
[6] = tested on: Plasma; test: as §1, with “Tmax” for “half life”, “(reference value: 8.1” for “(Rvb= 3”, “0.6” for “0.5”; type: functional, cell-free; in short: as §2
[7] = molecular target: T2, Coagulation factor XII (Homo sapiens, UniProt P00748); test: Inhibition of human coagulation factor XIIA using Boc-Gln-Gly-Arg-AMC as fluorogenic substrate measured at 1 min interval for 1 hr by fluorometric assay
T2 sequence (P00748 whole entry): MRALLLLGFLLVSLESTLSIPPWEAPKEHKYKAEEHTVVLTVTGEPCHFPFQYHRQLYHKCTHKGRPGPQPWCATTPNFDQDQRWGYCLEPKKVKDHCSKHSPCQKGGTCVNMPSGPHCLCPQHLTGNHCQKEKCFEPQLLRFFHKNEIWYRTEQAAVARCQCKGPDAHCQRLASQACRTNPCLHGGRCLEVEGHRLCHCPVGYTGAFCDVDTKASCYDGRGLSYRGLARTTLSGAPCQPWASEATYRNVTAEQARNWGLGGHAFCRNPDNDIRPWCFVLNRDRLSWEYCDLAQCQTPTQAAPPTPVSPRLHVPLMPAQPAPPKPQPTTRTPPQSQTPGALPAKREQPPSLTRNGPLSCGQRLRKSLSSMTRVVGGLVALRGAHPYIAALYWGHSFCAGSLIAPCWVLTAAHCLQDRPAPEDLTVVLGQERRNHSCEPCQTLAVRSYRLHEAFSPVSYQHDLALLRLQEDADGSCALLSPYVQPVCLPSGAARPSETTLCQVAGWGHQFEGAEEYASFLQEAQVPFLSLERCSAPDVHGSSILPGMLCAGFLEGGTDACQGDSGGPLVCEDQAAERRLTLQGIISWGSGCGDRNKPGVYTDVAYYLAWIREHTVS

[8] = tested on: Plasma; test: as §1, with “endogenous thrombin potential” for “half life of clotting time”, “(reference value: 1203” for “(Rvb= 3”, “44 AU.min/L)” for “0.5 min)”; type: functional; conditions: 0.25 h; in short: as §2
[9] = tested on: HepG2; test: Cytotoxicity against human HepG2 cells assessed as reduction in cell viability at 100 uM incubated for 48 hrs by alamar blue assay relative to control; type: cell-based; conditions: hepg2, 48 h
[10] = tested on: Blood; test: Anticoagulant activity in human blood assessed as concentration required to double the activated partial thromboplastin time incubated for 1 min followed by aPTT reagent based assay; type: functional
In short: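 Compounds were tested at 300 µM, and the increase was expressed relative to DMSO. The doubling concentration (EC2×) is the concentration prolonging aPTT twofold. At least triplicate, mean ± SD.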

[11] = molecular target: T3, Coagulation factor XII (Homo sapiens) (UniProt P00748); test: Inhibition of human coagulation factor XIIA using Boc-Gln-Gly-Arg-AMC as fluorogenic substrate at 100 nM measured at 1 min interval for 1 hr by fluorometric assay relative to control
T3 sequence (whole entry): T2 sequence (P00748 whole entry)
In short: (§3)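 Screening of crude microscale amide-coupling products. Conversion was measured by 1H NMR and product content normalised to 76 µmol/L in DMSO, then tested at 1 µM and 100 nM in the fluorogenic FXIIa or thrombin assay. A 0-conversion reaction served as blank. Percent inhibition is from triplicates.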

[12] = tested on: Blood; test: Effect on blood coagulation in human blood assessed as increase in prothrombin time at 300 uM incubated for 3 mins followed by CaCl2 addition by PT reagent based assay relative to control; type: ADME, tissue-based; conditions: 0.05 h
In short: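 Clotting was started with PT reagent already containing CaCl2, prewarmed to 37 °C, and clotting time was recorded. Increase is given relative to DMSO; at least triplicate, mean ± SD.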

[13] = molecular target: T3, Coagulation factor XII (Homo sapiens); test: Inhibition of human coagulation factor XIIA in presence of Boc-Gln-Gly-Arg-AMC as fluorogenic substrate at 1 uM measured at 1 min interval for 1 hr by fluorometric assay relative to control; in short: as §3
[14] = tested on: Plasma; test: as §1, with “amplitude” for “half life”, “thrombin peak” for “clotting time”, “(reference value: 63” for “(Rvb= 3”, “3.7 AU/L)” for “0.5 min)”; type: functional; conditions: 0.25 h; in short: as §2
[15] = molecular target: Plasminogen (Homo sapiens, UniProt P00747); test: Inhibition of human plasmin using Mes-dArg-Phe-Arg-AMC as fluorogenic substrate measured at 1 min interval for 1 hr by fluorometric assay
[16] = molecular target: Plasma kallikrein (Homo sapiens, UniProt P03952); test: Inhibition of human kallikrein using Mes-dArg-Pro-Arg-AMC as fluorogenic substrate measured at 1 min interval for 1 hr by fluorometric assay
Chain of Plasma kallikrein (P03952 20-390 limits assumed): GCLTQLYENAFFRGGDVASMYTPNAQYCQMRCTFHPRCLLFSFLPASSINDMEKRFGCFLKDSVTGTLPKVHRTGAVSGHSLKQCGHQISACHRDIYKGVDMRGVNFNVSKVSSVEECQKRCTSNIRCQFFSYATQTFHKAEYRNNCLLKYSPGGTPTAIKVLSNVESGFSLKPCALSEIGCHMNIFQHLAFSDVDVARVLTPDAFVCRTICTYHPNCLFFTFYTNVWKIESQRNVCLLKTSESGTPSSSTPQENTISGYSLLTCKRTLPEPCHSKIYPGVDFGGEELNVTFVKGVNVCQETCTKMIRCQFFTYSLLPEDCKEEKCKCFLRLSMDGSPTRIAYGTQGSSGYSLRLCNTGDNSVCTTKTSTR
Chain of Plasma kallikrein (P03952 391-638 limits assumed): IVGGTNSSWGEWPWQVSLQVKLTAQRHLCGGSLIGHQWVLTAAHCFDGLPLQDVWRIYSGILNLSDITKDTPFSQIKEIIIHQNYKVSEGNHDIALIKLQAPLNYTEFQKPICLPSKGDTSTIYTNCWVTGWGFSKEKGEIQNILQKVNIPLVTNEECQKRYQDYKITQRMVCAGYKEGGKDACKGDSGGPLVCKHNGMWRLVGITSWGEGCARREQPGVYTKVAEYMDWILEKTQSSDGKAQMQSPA

Chain of Plasminogen (P00747 97-580 limits assumed): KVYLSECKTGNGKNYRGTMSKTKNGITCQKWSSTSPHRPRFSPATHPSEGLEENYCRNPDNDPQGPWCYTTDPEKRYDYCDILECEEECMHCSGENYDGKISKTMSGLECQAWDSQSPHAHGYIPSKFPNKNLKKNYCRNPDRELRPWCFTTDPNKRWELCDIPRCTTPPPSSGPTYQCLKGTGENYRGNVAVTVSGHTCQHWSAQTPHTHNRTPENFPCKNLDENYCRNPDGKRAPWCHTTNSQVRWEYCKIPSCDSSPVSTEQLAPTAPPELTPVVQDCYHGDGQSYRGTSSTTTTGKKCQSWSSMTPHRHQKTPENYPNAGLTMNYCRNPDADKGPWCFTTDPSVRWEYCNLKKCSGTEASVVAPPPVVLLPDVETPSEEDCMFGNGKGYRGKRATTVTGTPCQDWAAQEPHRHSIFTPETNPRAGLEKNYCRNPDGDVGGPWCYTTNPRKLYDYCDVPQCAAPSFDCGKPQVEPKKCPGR
Chain of Plasminogen (P00747 581-810 limits assumed): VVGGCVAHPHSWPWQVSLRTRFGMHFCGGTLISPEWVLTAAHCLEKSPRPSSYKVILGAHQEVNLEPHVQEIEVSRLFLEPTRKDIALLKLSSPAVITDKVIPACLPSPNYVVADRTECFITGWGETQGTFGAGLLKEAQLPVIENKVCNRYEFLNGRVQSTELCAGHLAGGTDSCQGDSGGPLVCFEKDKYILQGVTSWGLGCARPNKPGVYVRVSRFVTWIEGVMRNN
Chain of Coagulation factor XI (P03951 19-387 limits assumed): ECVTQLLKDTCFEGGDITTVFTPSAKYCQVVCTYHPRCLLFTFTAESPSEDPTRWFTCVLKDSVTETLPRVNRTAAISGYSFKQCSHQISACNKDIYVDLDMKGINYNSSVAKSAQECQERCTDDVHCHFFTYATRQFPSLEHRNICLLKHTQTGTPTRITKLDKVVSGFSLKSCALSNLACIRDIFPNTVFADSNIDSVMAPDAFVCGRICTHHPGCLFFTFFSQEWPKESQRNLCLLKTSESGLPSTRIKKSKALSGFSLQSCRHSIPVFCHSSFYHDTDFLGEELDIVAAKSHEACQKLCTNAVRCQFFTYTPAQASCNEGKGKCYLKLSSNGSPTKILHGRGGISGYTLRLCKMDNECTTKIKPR
Chain of Coagulation factor XI (P03951 388-625 limits assumed): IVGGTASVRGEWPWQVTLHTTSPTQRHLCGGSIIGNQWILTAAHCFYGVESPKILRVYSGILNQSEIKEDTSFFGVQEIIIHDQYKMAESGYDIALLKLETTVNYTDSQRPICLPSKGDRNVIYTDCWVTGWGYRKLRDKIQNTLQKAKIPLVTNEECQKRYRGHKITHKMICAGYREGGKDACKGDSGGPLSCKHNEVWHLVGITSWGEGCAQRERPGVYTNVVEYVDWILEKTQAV

Row | IC50 [1] | IC50 [2] | IC50 [4] | IC50 [5] | IC50 [7] | inhibition [11] | Activity [12] | inhibition [13] | IC50 [15] | IC50 [16] | Compound | T1/2 [3] | Tmax [6] | Activity [8] | Activity [9] | 2aPTT [10] | Activity [14]
1 | > 5 µM | 6.76 µM | > 5 µM | 0.027 µM | 0.138 µM | 19% | 575% | 77% | > 5 µM | > 5 µM | Nc1nc(-c2ccccn2)nn1C(=O)c1ccc2ccccc2c1 | 2.3 min | 8 min | 2160 AU.min/L | 25% | 107 µM | 175.5 AU/L
2 | > 5 µM | > 5 µM | > 5 µM | 0.375 µM | 0.029 µM | 77% | 14% | 98% | > 5 µM | > 5 µM | Nc1nc(-c2ccccn2)nn1C(=O)c1cccc2ccccc12 | 2.7 min | 7 min | 738 AU.min/L | 8% | 236 µM | 53.3 AU/L
